# Screens: PubChem, The Scripps Research Institute Molecular Screening Center
# The list is not random: actives were taken first. Their share in the collection is about 1.8%.
# M5 ag: agonists of human muscarinic M5 receptor (CHRM5); P08912; CHO-K1 hM5 cells, Fluo-8 calcium fluorescence; 0% DMSO wells, 100% maximal acetylcholine response; activation, % at 3 µM; 0.19% of 360,000 active; AID 624037;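 active means activation above the run's mean over test compounds plus 3 SD, cut at about 23% in these data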;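 further: signal is peak over basal fluorescence ratio across the kinetic read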
# Target sequence (P08912 whole entry, looked up): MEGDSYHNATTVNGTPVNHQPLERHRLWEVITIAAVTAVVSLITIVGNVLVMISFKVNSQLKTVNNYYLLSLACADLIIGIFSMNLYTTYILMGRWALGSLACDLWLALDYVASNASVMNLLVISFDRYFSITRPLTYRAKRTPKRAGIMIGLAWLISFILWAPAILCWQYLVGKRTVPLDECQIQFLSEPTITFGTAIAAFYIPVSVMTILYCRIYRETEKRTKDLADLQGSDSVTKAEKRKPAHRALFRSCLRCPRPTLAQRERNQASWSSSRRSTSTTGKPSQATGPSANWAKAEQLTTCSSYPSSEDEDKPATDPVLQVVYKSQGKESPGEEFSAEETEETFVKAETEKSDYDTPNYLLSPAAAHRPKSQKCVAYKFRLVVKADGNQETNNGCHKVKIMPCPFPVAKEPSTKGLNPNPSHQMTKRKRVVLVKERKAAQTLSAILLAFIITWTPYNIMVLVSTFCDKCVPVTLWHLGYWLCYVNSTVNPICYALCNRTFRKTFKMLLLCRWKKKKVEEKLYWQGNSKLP
# M5 PAM: potentiates acetylcholine response at human M5 receptor; CHO-K1 hM5, Fluo-8 calcium, ACh EC20 PAM; 0% = ACh EC20, 100% = ACh EC100; activation, % at 3 µM; P08912; 0.3% of 360,000 active;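 active means activation above the run cutoff, the mean activation of all test compounds plus 3 SD, cut at about 18% in these data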
#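 Assay system – human M5 receptor in CHO-K1 cells · Read-out – % activation, ACh-normalized · Technique – Fluo-8 calcium fluorescence · Dosing – single-point, 3 µM nominal · Incubation – Fluo-8 loading 80 min at 37 °C plus 30 min room temperature · Repeats – singlicate, one well per test compound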
# CHRM4 antagonist: CHRM4 antagonism in calcium assay; P08173; CHO-hM4 cells, ACh EC80, Fluo-8 calcium fluorescence; inhibition, % at 3 µM; 0.73% of 360,000 active;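 active means inhibition above its plate's cutoff, the mean inhibition of sample wells plus 3 SD, cut at about 27% in these data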
# CHRM4 agonist: agonists of human muscarinic M4 receptor (CHRM4); P08173; CHO-K1 hM4/Gqi5, Fluo-8 calcium fluorescence; vehicle 0%, full acetylcholine response 100%; activation, % at 3 µM; 0.14% of 360,000 active; AID 624127;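 active means activation above the run mean over all test wells plus 3 SD, cut at about 32% in these data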;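 further: peak over basal fluorescence ratio per well then scaled between controls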
# M5 antag: antagonists of human muscarinic M5 receptor (CHRM5); 0.59% of 360,000 active; AID 624040; CHO-hM5 cells, Fluo-8 calcium fluorescence, ACh EC80; inhibition, % at 3 µM; P08912;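 active means inhibition above a per-plate cutoff, the mean of that plate's test compounds plus 3 SD, cut at about 27% in these data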
# CHRM4 PAM: potentiates acetylcholine response at human M4 receptor | activation, % at 3 µM | CHO-K1 hM4/Gqi5, Fluo-8 calcium fluorescence, ACh EC20; 0% = ACh EC20, 100% = maximal ACh | AID 624126 | P08173 | 0.4% of 360,000 active;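 active means activation above its plate's cutoff, the mean activation of sample wells plus 3 SD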
# Hits are given with their value; i = inactive; ! = a repeat was not active.
SMILES,M5 ag,M5 PAM,CHRM4 antagonist,CHRM4 agonist,M5 antag,CHRM4 PAM
CC(C)N(C)C(=O)C(=O)c1cccn1-c1cccc(Cl)c1C#N,i,i,i,i,i,i
CC(NC(=O)Nc1ccc(Cl)c(Cl)c1)C(c1ccccc1)N1CCOCC1 (centres undefined),i,i,i,73,31,i
COc1ccc(Cl)cc1NC(=O)C12CCC(C)(C(=O)O1)C2(C)C (centres undefined),i,i,i,i,i,i
CCN(CC)CCOC(=O)C1(c2ccccc2)CCCC1,i,i,98.5,i,99.3,i
COc1cc(OC)cc(C(=O)N2CCN(S(C)(=O)=O)CC2)c1,i,31,i,i,i,28
CCN(CC)CCN(C)C(=O)c1[nH]c(C(F)(F)F)nc1-c1ccccc1,i,i,i,i,i,i
CC(=O)c1sc2nc(C)cc(C)c2c1N,i,i,i,i,i,i
O=C(COC(=O)C1CC2C=CC1C2)Nc1cccc(S(=O)(=O)N2CCCCCC2)c1 (centres undefined),i,i,i,i,31.2,i
COC(=O)c1cc(Sc2cccc(Cl)c2Cl)ccn1,i,21,i,i,i,i
COc1ccccc1N1CCN(C2CCCN(C(=O)c3oc(C)cc3C)C2)CC1 (centres undefined),i,i,i,i,57,i
NC(=O)Cn1nnc(-c2ccccc2NC(=O)c2cnccn2)n1,i,35.0,i,i,i,i
CC1=CC(C)(C)N(C(=O)c2ccccc2)c2ccccc21,i,i,i,i,i,i
Cc1ccn2c(NC3CCCCC3)c(-c3cccc(-c4cccc(Cl)c4)c3)nc2c1,i,i,i,i,i,i
COc1ccc(N=Cc2oc3ccc4ccccc4c3c2O)cc1,46.6,i,i,i,i,i
CCCS(=O)(=O)NC(=O)C1(C)CCN1C(=O)Cc1ccc(Cl)cc1Cl (centres undefined),i,i,i,i,i,i
CC(=O)c1ccc(S(=O)(=O)NCCC(=O)NC2CCN(Cc3ccccc3)CC2)cc1,i,19,i,i,i,i
CCCc1cc(=O)n2c([nH]c3ccccc32)c1C#N,31,i,i,i,i,i
O=C(Cc1ccc(-c2ccccc2)cc1)NCCN1CCOCC1,i,i,i,i,i,19
CC(=O)Nc1ccc2c(c1)Cc1cc(N3C(=O)C=CC3=O)ccc1-2,i,i,33.5,i,i,i
CCN(CC)CCCNc1nc2cc(OC)c(OC)cc2c2nc(-c3cccnc3)nn12,i,i,i,i,i,i
CO/N=C/c1ccc(N2CCN(C(=O)c3ccc(Cl)cc3Cl)CC2)c([N+](=O)[O-])c1,i,i,40,i,i,i
Cc1nc(-c2cccc(NC(=O)C3CCCCC3)c2)cs1,i,26.0,i,i,i,i
O=C(COC(=O)c1ccccc1Cl)NC1CCCCCC1,i,i,i,i,i,i
C[n+]1c2cc(N)ccc2cc2ccc(N)cc21,44,i,27!,94,i,i
COc1ccc(C(=O)Nc2ccc(N3CCOCC3)cc2)cc1S(=O)(=O)NC1CCCC1,i,i,i,i,i,i
SMILES,M5 ag,M5 PAM,CHRM4 antagonist,CHRM4 agonist,M5 antag,CHRM4 PAM
CC(C)CC1C(=O)N(Cc2cn(CCC3OCCCO3)nn2)CCS(=O)(=O)N1Cc1ccc(-c2ccc(Cl)c(Cl)c2)cc1 (centres undefined),i,i,i,i,i,i
CC(=O)c1cc2c(cc1NC(=O)C1CCC1)OCO2,i,i,i,i,i,23.6
O=C(/C=C/c1ccc(F)cc1)NC(=S)NNC(=O)c1cnccn1,i,i,30.0,i,i,i
O=C(c1cc(COc2ccc(F)cc2Cl)on1)N1CC2C[C@@H]3CC1C[C@H](C2)C3,i,i,i,i,i,i
Cc1ccc(-c2noc(C3CCCN(C(=O)c4c(F)cccc4F)C3)n2)cc1 (centres undefined),i,i,i,i,i,i
CC1CCCCN1CCCNC(=O)CN1C(=O)c2cccnc2Oc2ccccc21 (centres undefined),i,i,i,i,i,i
COc1ccc(C2=Nn3c(nnc3-c3ccccc3OC)SC2)cc1OCC1CC1,i,i,i,i,i,i
COc1ccc(-c2csc(NC(=O)c3ccccc3NS(=O)(=O)c3ccc(F)c(F)c3)n2)cc1,i,i,i,i,42,i
CCCCc1c(O)nc(SCC(=O)N2CCOCC2)n(-c2ccccc2OC)c1=O,i,i,i,i,i,i
CNS(=O)(=O)c1cc(S(=O)(=O)NC)c2cccc3c2c1NC3=O,i,i,i,i,i,i
COc1cc(/C=C2\SC(=S)N(NC(=O)c3ccccc3O)C2=O)ccc1O,i,i,i,32.6,i,i
COc1ccccc1N1CCN(C2CCCN(C(=O)c3cc(C(C)C)on3)C2)CC1 (centres undefined),i,i,i,i,i,i
Cc1cc(/C=C2/SC(=S)N(c3cccc(Cl)c3)C2=O)c(C)n1-c1cccnc1,i,i,33.5,i,i,i
O=C1N/C(=N\S(=O)(=O)Cc2ccccc2)S/C1=C/c1cc([N+](=O)[O-])ccc1O,89,i,i,50,40,i
COc1cc(CSc2nnnn2-c2ccc(C)cc2)cc(OC)c1OC,i,i,i,i,31,i
O=C(NCc1cccc(F)c1)c1cccc2c1C(=O)c1ccc(N3CCCC3)cc1S2(=O)=O,35.2,i,i,79.7,i,i
CCN(CC)c1ccc(C=NNc2ccc([N+](=O)[O-])cn2)cc1,35,i,i,i,37,i
O=S(=O)(NCC1CCCN(Cc2ccccc2O)C1)c1cccc2cccnc12 (centres undefined),i,i,i,i,i,i
COc1ccc(NC(=O)CNC(=O)C2CCCCC2)cc1OC,i,i,i,i,i,i
CCNc1ccc(Br)cc(C(=O)/C=C/c2ccc(Cl)cc2Cl)c1=O,i,i,40,i,i,i
O=C(Nc1ccccc1F)N(CCCN1CCOCC1)Cc1cc2cc3c(cc2[nH]c1=O)OCCO3,i,i,i,i,i,i
COC(C#CCCN(C)C)(c1ccccc1)c1ccccc1,i,i,35,i,94,i
Cc1[nH]c(C)c(S(=O)(=O)Nc2ccc(OC(F)(F)F)cc2)c1C(=O)N1CCCCC1,i,i,i,i,i,i
COc1ccc(NC(=O)CCNS(=O)(=O)c2cccc3nsnc23)c(OC)c1,i,i,i,i,i,i
